The target of assay [1] is hCHT (human chitotriosidase) (Homo sapiens, UniProt Q13231). The assay is described as follows: Chitinase activity assay, steady-state kinetics. In kind it is biochemical. The method in brief:
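Human chitotriosidase at 2 nM final with fluorigenic 4MU-(GlcNAc)3 in 0.2 M Na2HPO4/0.1 M citric acid pH 5.5, incubated 60 min at 37°C. Quenched with 3 M glycine/NaOH pH 10; 4MU product read at ex 360/em 460 nm. Reactions run in triplicate, with no-enzyme readings subtracted. Km and kcat from steady-state fit, means ± S.E.M. of three independent experiments.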

Assay [2] addresses T1, YKL-39 S143D/I145E active mutant (Homo sapiens, UniProt Q15782, I145E/S143D).
T1 sequence (Q15782 27-390 S143D/I145E): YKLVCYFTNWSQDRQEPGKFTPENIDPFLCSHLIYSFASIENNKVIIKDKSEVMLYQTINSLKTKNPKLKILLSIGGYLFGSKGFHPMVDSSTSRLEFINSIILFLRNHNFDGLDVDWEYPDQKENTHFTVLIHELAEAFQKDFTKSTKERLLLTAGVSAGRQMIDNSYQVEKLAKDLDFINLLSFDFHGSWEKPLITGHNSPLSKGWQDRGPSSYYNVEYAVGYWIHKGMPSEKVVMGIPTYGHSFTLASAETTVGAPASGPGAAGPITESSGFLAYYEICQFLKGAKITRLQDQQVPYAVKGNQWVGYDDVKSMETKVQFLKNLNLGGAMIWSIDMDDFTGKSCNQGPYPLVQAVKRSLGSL
The assay is described as follows: Chitinase activity assay, steady-state kinetics and inhibition. In kind it is biochemical. The method in brief: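 S143D/I145E mutant was secreted from methanol-induced Pichia pastoris GS115 and purified by CM-Sepharose and size exclusion. 20 nM enzyme with 4MU-(GlcNAc)3 in 0.2 M Na2HPO4/0.1 M citric acid pH 5.5, 60 min at 37°C. Quenched with 3 M glycine/NaOH pH 10; read at ex 360/em 460 nm. Triplicates, no-enzyme blank subtracted. Kinetic parameters from curve fit over three independent experiments; Ki by non-linear regression.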

Assay [3] deals with T2, YKL-39 (Homo sapiens, UniProt Q15782).
T2 sequence (Q15782 27-390): T1 sequence (Q15782 27-390 S143D/I145E) with D117S, E119I
Description: Glycan array screen. Format: binding. The note with it: AlexaFluor 488-labelled YKL-39, array of 264 glycans. The method in brief: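 Amino-linked natural and synthetic glycans were printed on modified glass slides, six replicates each. Dye-labelled protein was applied for 1 h at room temperature. Slides were spun dry and scanned at ex 495/em 520 nm. Means ± S.D. of four observations.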

The subject of assay [4] is hAMCase. As to conditions: cited from earlier work.

Residue numbers refer to the chain shown, from its start.

Here are results for 5 molecules from publication PMC3513709 (The Biochemical journal, 2012).

Sequence of hCHT (human chitotriosidase) (Q13231 22-466): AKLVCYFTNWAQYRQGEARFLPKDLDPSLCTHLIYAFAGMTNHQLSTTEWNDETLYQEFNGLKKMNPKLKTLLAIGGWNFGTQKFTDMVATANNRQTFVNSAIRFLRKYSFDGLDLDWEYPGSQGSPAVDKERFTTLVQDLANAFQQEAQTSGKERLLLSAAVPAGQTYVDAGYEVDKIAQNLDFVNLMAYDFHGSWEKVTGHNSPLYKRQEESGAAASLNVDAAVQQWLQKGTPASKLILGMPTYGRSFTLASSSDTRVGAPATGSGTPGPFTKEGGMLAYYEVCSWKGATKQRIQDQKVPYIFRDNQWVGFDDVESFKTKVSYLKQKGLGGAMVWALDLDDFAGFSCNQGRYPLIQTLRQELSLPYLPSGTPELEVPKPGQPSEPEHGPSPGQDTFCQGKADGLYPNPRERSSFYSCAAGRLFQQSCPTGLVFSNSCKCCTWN

For orientation: kcat means the maximal rate divided by the concentration of active sites. Broadly, the Km is the concentration of substrate that gives half-maximal velocity. With `CC(=O)N[C@H]1[C@H](Oc2ccc3c(C)cc(=O)oc3c2)O[C@H](CO)[C@@H](O[C@@H]2O[C@H](CO)[C@@H](O[C@@H]3O[C@H](CO)[C@@H](O)[C@H](O)[C@H]3NC(C)=O)[C@H](O)[C@H]2NC(C)=O)[C@@H]1O` [4MU-(GlcNAc)3, 4-methylumbelliferyl-β-D-N,N′,N′’-triacetylchitotriose], the kcat in assay [1] (fluorigenic pseudosubstrate, pH 5.5, 37°C) was determined as 15.7 ± 0.3 s⁻¹; in assay [2] (YKL-39 S143D/I145E, fluorigenic pseudosubstrate, pH 5.5, 37°C), 0.02 ± 0.0002 s⁻¹. Moreover, the Km is 53 ± 3 µM in assay [1] (read-out: Michaelis constant (Km), fluorigenic pseudosubstrate, pH 5.5, 37°C) and 9 ± 1 µM in assay [2] (read-out: Michaelis constant (Km), YKL-39 S143D/I145E, fluorigenic pseudosubstrate, pH 5.5, 37°C). Consider `CC(=O)N[C@H]1[C@H](O[C@H]2[C@H](O)[C@@H](NC(C)=O)[C@H](O[C@H]3[C@H](O)[C@@H](NC(C)=O)C(O)O[C@@H]3CO)O[C@@H]2CO)O[C@H](CO)[C@@H](O[C@@H]2O[C@H](CO)[C@@H](O[C@@H]3O[C@H](CO)[C@@H](O[C@@H]4O[C@H](CO)[C@@H](O)[C@H](O)[C@H]4NC(C)=O)[C@H](O)[C@H]3NC(C)=O)[C@H](O)[C@H]2NC(C)=O)[C@@H]1O` (stereo partly drawn) [(GlcNAc)6, chitohexaose], for which, in assay [3], the “binding to YKL-39 in glycan array (relative fluorescence)” value is on record as “strongest binders”. Consider `Cn1cnc2c1c(=O)n(CCCn1c(=O)c3[nH]cnc3n(C)c1=O)c(=O)n2C` [bisdionin F], for which, in assay [4], the “activity against hAMCase” value is recorded as “submicromolar” and the “selectivity for hAMCase over hCHT” value was “selectivity over hCHT”. Broadly, the Ki is a dissociation constant, usually derived from enzyme kinetics or from competition with a known ligand. A low value points to higher affinity. In assay [2], `CCc1nc2c([nH]1)c(=O)n(CCCn1c(=O)c3c(ncn3C)n(C)c1=O)c(=O)n2C` [bisdionin G, 1-{3-[3,7-dimethyl-2,6-dioxo-2,3-dihydro-6H-purin-1(7H)-yl]propyl}-8-ethyl-3-methyl-1H-purine-2,6(3H, 7H)-dione] displayed a Ki of 120 ± 2 µM. (GlcNAc)5: the “binding to YKL-39 in glycan array (relative fluorescence)” value in assay [3] is reported as “strongest binders”.
